Experimental data reported in ChEMBL document CHEMBL1125870, “Chemical and biological studies on a series of lipid-soluble (trans-(R,R)- and -(S,S)-1,2-diaminocyclohexane)platinum(II) complexes incorporated in liposomes” (J Med Chem, 1991).

Tests used:
[1] = species on record: Rattus norvegicus; assay: Compound was tested for the subacute single dose from the toxicity studies in rats.; assay type: organism-based; details: in vivo
[2] = tested on: Mus musculus; assay: Compound was tested for its efficacy against L1210 / cisplatin Leukemia in mice at a dose of 5 mg/kg through intraperitoneal route.(Treatment schedule day is 1,5,9).; assay type: functional, organism-based; parameters: dose 5 mg/kg
How it was run: (§1)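 L1210/cisplatin cells (NCI repository) passaged weekly ip in BDF1 mice. Groups of six B6D2F1 mice, 20-25 g, inoculated ip with 10^6 cells on day 0, then given liposomal Pt (DMPC:DMPG 7:3 multilamellar vesicles in 0.9% NaCl) or cisplatin ip on days 1, 5 and 9. Read-out %T/C = median survival treated/control ×100; study ended day 60; average of two experiments.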

[3] = tested on: Mus musculus; assay: Compound was tested for its efficacy against L1210 Leukemia in mice at a dose of 5 mg/kg through intraperitoneal route.(Treatment schedule day is 1,5,9).; assay type: functional, organism-based; parameters: dose 5 mg/kg
[4] = tested on: Mus musculus; assay: Compound was tested for its efficacy against L1210 Leukemia in mice at a dose of 25 mg/kg through intraperitoneal route.(Treatment schedule day is 1).; assay type: functional, organism-based; parameters: dose 25 mg/kg
How it was run: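 Six B6D2F1 mice per group, 20-25 g, inoculated ip with 10^6 L1210/0 cells on day 0. A single ip dose of liposomal Pt (DMPC:DMPG 7:3 multilamellar vesicles in 0.9% NaCl) was given on day 1; doses of 12.5, 25 and 50 mg/kg were tested. %T/C = median survival treated/control ×100; study ended day 60; mean of three experiments.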

[5] = tested on: Mus musculus; assay: Compound was tested for its efficacy against L1210 / cisplatin Leukemia in mice at a dose of 25 mg/kg through intraperitoneal route.(Treatment schedule day is 1,5,9).; assay type: functional, organism-based; parameters: dose 25 mg/kg; how it was run: as §1
[6] = tested on: Mus musculus; assay: Compound was tested for its efficacy against L1210 Leukemia in mice at a dose of 25 mg/kg through intraperitoneal route.(Treatment schedule day is 1,5,9).; assay type: functional, organism-based; parameters: dose 25 mg/kg
How it was run: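 L1210/0 leukemia passaged weekly ip in BDF1 mice. Six B6D2F1 mice per group (20-25 g) received 10^6 cells ip on day 0. Liposomal Pt (DMPC:DMPG 7:3 MLVs in 0.9% NaCl) or cisplatin was given ip on days 1, 5, 9; doses tested 12.5, 25, 50 mg/kg. Optimal dose is the highest %T/C without toxic deaths. %T/C is from median survival; study ended day 60; average of two experiments.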

[7] = species on record: Rattus norvegicus; assay: Compound was tested for the subacute single dose from the toxicity studies in rats; assay type: organism-based; details: in vivo

Substance	LD50 [1] [mg/kg]	T/C [4] [%]	also measured
CISPLATIN [listing 1 of 2 here]	17.5	–	–
CISPLATIN [listing 2 of 2 here]	–	175	T/C [2]: 112%; T/C [3]: 220%
Liposomal preparation of (ttans-(R,R)-dach)Pt complex containing isomeric mixture of neodecanoic acid (L-NDDP) [listing 1 of 2 here]	54	–	–
Liposomal preparation of (ttans-(R,R)-dach)Pt complex containing isomeric mixture of neodecanoic acid (L-NDDP) [listing 2 of 2 here]	–	187	T/C [5]: 200%; T/C [6]: 312%
Pt (2,2-diethyl-4-methylpentanoato)2((R,R)-dach) [listing 1 of 2 here]	62.3	–	–
Pt (2,2-diethyl-4-methylpentanoato)2((R,R)-dach) [listing 2 of 2 here]	–	225	T/C [5]: 185%; T/C [6]: 257%
Pt (2,2-diethyl-4-methylpentanoato)2((S,S)-dach) [listing 1 of 2 here]	–	–	LD50 [7]: 81 mg/kg
Pt (2,2-diethyl-4-methylpentanoato)2((S,S)-dach) [listing 2 of 2 here]	–	160	–
Pt (2,2-diethylhexanoato)2((R,R)-dach) [listing 1 of 2 here]	80.8	–	–
Pt (2,2-diethylhexanoato)2((R,R)-dach) [listing 2 of 2 here]	–	253	T/C [5]: 231%; T/C [6]: 257%
Pt (2,2-diethylhexanoato)2((S,S)-dach) [listing 1 of 2 here]	104	–	–
Pt (2,2-diethylhexanoato)2((S,S)-dach) [listing 2 of 2 here]	–	190	–
Pt (2,2-dimethyl-4-ethylhexanoato)2((R,R)-dach)	–	212	–
Pt (2,2-dimethyloctanoato)2((R,R)-dach) [listing 1 of 2 here]	94.5	–	–
Pt (2,2-dimethyloctanoato)2((R,R)-dach) [listing 2 of 2 here]	–	234	T/C [5]: 355%; T/C [6]: 257%
Pt (2,2-dimethyloctanoato)2((S,S)-dach) [listing 1 of 2 here]	87	–	–
Pt (2,2-dimethyloctanoato)2((S,S)-dach) [listing 2 of 2 here]	–	150	–
